Measured values reported in ChEMBL document CHEMBL1649161, “Pharmacokinetics of EDP-420 after ascending single oral doses in healthy adult volunteers” (Antimicrob Agents Chemother, 2009).
Values after ≈ are worked out from the molar mass of the structure shown.

Tests used:
[1] = AUC (0 to last) in healthy human plasma at 100 mg, po administered as single dose measured after 120 hrs; assay type: ADME, organism-based; design: dose 100 mg, route oral, time 0 - last
In short: (§1)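 Healthy adults (6 per dose group) received a single oral suspension after an 8-h fast, with food withheld 4 h. EDTA blood was drawn predose to 120 h. Plasma was protein-precipitated with ACN and assayed by LC-MS/MS (clarithromycin internal standard; range 1–1,000 ng/ml). AUC0-last was computed by linear-up/log-down trapezoid; AUC0-∞ added Clast/λz. Values are noncompartmental means.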

[2] = AUC (0 to last) in healthy human plasma at 800 mg, po administered as single dose measured after 120 hrs; assay type: ADME, organism-based; design: dose 800 mg, route oral, time 0 - last; in short: as §1
[3] = Cmax in healthy human plasma at 800 mg, po administered as single dose measured after 120 hrs; assay type: ADME, organism-based; design: dose 800 mg, route oral
In short: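 Healthy adults (n = 6 per dose) took a single oral suspension fasted (8 h before, 4 h after). Plasma was sampled from 0.25 to 120 h postdose and quantified by validated LC-MS/MS after acetonitrile precipitation (LLOQ 1 ng/ml). Cmax was read directly from observed concentration–time data; the group mean was reported.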

[4] = Tmax in healthy human plasma at 200 mg, po administered as single dose measured after 120 hrs; assay type: ADME, organism-based
In short: (§2)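 Fasted healthy adults (n = 6 per group) took one oral suspension dose. Plasma was sampled from predose through 0.25–120 h postdose and measured by validated LC-MS/MS (lower limit 1 ng/ml). Tmax was read directly from observed concentration–time data using actual sampling times and reported as median with range.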

[5] = Tmax in healthy human plasma at 400 mg, po administered as single dose measured after 120 hrs; assay type: ADME, organism-based; in short: as §2
[6] = Tmax in healthy human plasma at 1200 mg, po administered as single dose measured after 120 hrs; assay type: ADME, organism-based; in short: as §2
[7] = Half life in healthy human plasma at 800 mg, po administered as single dose measured after 120 hrs; assay type: ADME, organism-based
[8] = Half life in healthy human plasma at 1200 mg, po administered as single dose measured after 120 hrs; assay type: ADME, organism-based
[9] = Elimination rate constant in healthy human plasma at 400 mg, po administered as single dose measured after 120 hrs; assay type: ADME, organism-based
[10] = Elimination rate constant in healthy human plasma at 800 mg, po administered as single dose measured after 120 hrs; assay type: ADME, organism-based
[11] = Elimination rate constant in healthy human plasma at 1200 mg, po administered as single dose measured after 120 hrs; assay type: ADME, organism-based
[12] = Apparent oral clearance in healthy human plasma at 100 mg, po administered as single dose measured after 120 hrs; assay type: ADME, organism-based
In short: (§3)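 Single oral suspension dose in fasted healthy adults (6 per group). Plasma was collected to 120 h and measured by LC-MS/MS (1–1,000 ng/ml). Apparent oral clearance was dose divided by AUC0-∞ (noncompartmental, linear-up/log-down trapezoid extrapolated with Clast/λz); the mean was reported.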

[13] = Apparent oral clearance in healthy human plasma at 200 mg, po administered as single dose measured after 120 hrs; assay type: ADME, organism-based; in short: as §3
[14] = Apparent oral clearance in healthy human plasma at 400 mg, po administered as single dose measured after 120 hrs; assay type: ADME, organism-based; in short: as §3
[15] = Apparent volume of distribution in healthy human plasma at 800 mg, po administered as single dose measured after 120 hrs; assay type: ADME, organism-based
[16] = Apparent volume of distribution in healthy human plasma at 1200 mg, po administered as single dose measured after 120 hrs; assay type: ADME, organism-based
Homo sapiens [17] = assay: Renal clearance in healthy human assessed as cumulative amount excreted in urine at 200 mg, po administered as single dose measured after 48 hrs; assay type: ADME, organism-based; conditions: in vivo
In short: (§4)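 Healthy adults (6 per dose) received a single fasted oral suspension dose. Urine was collected predose and over 0–2, 2–4, 4–6, 6–8, 8–12, 12–24 and 24–48 h intervals, volumes were recorded, and aliquots were stored at −20°C. Samples were assayed by LC-MS/MS. Ae0-48 is the summed volume × concentration over all intervals; the mean was reported.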

Homo sapiens [18] = assay: Renal clearance in healthy human assessed as cumulative amount excreted in urine at 400 mg, po administered as single dose measured after 48 hrs; assay type: ADME, organism-based; conditions: in vivo; in short: as §4
Homo sapiens [19] = assay: Renal clearance in healthy human assessed as cumulative amount excreted in urine at 800 mg, po administered as single dose measured after 48 hrs; assay type: ADME, organism-based; conditions: in vivo; in short: as §4
Homo sapiens [20] = assay: Renal clearance in healthy human assessed as cumulative amount excreted in urine at 1200 mg, po administered as single dose measured after 48 hrs; assay type: ADME, organism-based; conditions: in vivo; in short: as §4
[21] = Renal clearance in healthy human assessed as cumulative fraction excreted unchanged in urine at 400 mg, po administered as single dose measured after 48 hrs; assay type: ADME, organism-based; conditions: read-out: Fraction Recovered in urine
In short: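 Urine collected predose and over 0–2, 2–4, 4–6, 6–8, 8–12, 12–24 and 24–48 h after a single oral suspension dose, given after an 8-h fast with no food for 4 h after. Volumes measured, stored at −20°C, EDP-420 quantified by LC-MS/MS. fe0-48 = Ae0-48/dose × 100%, where Ae0-48 is the sum of volume × concentration over the intervals. Six active subjects per dose.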

[22] = Renal clearance in healthy human at 400 mg, po administered as single dose measured after 48 hrs; assay type: ADME, organism-based, Kidney; conditions: in vivo, read-out: CL_renal (converted)
In short: (§5)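 Healthy adults (6 active per dose) got a single oral suspension dose after an 8-h fast, with food withheld 4 h. Urine over 0–48 h in intervals and serial EDTA plasma were assayed by validated LC-MS/MS, with plasma calibration from 1 to 1,000 ng/ml. CLR = Ae0-48 (urine volume × concentration summed) divided by plasma AUC0-48.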

[23] = Renal clearance in healthy human at 800 mg, po administered as single dose measured after 48 hrs; assay type: ADME, organism-based, Kidney; conditions: in vivo, read-out: CL_renal (converted); in short: as §5
Streptococcus pneumoniae = assay: Antimicrobial activity against macrolide-resistant Streptococcus pneumoniae carrying mefA and/or ermB genes; assay type: functional
Legionella sp. = assay: Antimicrobial activity against Legionella sp.; assay type: functional
Homo sapiens [24] = assay: Toxicity in healthy human assessed as incidence of adverse events at 100 to 1200 mg, po administered as single dose; assay type: organism-based; conditions: in vivo
In short: (§6)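 Randomized, double-blind, placebo-controlled single ascending dose study with eight subjects per group (6 drug, 2 placebo of microcrystalline cellulose). Subjects were fasted before dosing. Safety labs were done at 120 h, with a full chemistry panel also at 72 and 96 h for the top dose. Final evaluation on day 8–10, with adverse events recorded.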

Homo sapiens [25] = assay: Toxicity in healthy human assessed as incidence of elevated hepatic transaminase levels at 100 to 1200 mg, po administered as single dose; assay type: organism-based; conditions: in vivo; in short: as §6
Homo sapiens [26] = assay: Toxicity in healthy human assessed as changes in direct and total bilirubin level at 100 to 1200 mg, po administered as single dose; assay type: organism-based; conditions: in vivo; in short: as §6
Homo sapiens [27] = assay: Toxicity in healthy human assessed as changes in physical parameters signs at 100 to 1200 mg, po administered as single dose; assay type: organism-based; conditions: in vivo
[28] = AUC (0 to infinity) in healthy human plasma at 100 mg, po administered as single dose measured after 120 hrs; assay type: ADME, organism-based; design: dose 100 mg, route oral, time infinity; in short: as §1
[29] = AUC (0 to infinity) in healthy human plasma at 200 mg, po administered as single dose measured after 120 hrs; assay type: ADME, organism-based; design: dose 200 mg, route oral, time infinity; in short: as §1
[30] = AUC (0 to infinity) in healthy human plasma at 400 mg, po administered as single dose measured after 120 hrs; assay type: ADME, organism-based; design: dose 400 mg, route oral, time infinity; in short: as §1

CC[C@H]1OC(=O)[C@H](C)C(=O)[C@H](C)[C@@H](O[C@@H]2O[C@H](C)C[C@H](N(C)C)[C@H]2O)[C@@]2(C)C[C@@H](C)/C(=N\C(C)=O)[C@H](C)[C@@H](OC/C(=N\OCc3ccc(-n4cccn4)nc3)CO2)[C@]1(C)O [MODITHROMYCIN] gave an AUC(0-t) at 120 h [1] of 3400 ng·h/mL, an AUC(0-t) at 120 h [2] of 33400 ng·h/mL and a Cmax [3] of 1070 ng/mL. The Tmax [4] was 2.5 h, the Tmax [5] was 3.25 h and the Tmax [6] was 5 h. It also gave a half-life [7] of 1060 min, a half-life [8] of 1210 min and a k el at 120 h [9] of 1.22e-05 s⁻¹. The k el at 120 h [10] was 1.09e-05 s⁻¹, the k el at 120 h [11] was 9.56e-06 s⁻¹ and the CL/F [12] was 485 mL/min. It also gave a CL/F [13] of 432 mL/min, a CL/F [14] of 463 mL/min and a Vd/F [15] of 601 L. For the same molecule, the Vd/F [16] was 909 L, the “Amount Recovered in urine” value (Homo sapiens [17]) was 24.5 mg and the “Amount Recovered in urine” value (Homo sapiens [18]) was 41.9 mg. The “Amount Recovered in urine” value (Homo sapiens [19]) was 91.1 mg, the “Amount Recovered in urine” value (Homo sapiens [20]) was 70.1 mg and the dose excreted at 48 h [21] was 10.5%. The CL renal at 48 h [22] was 58 mL/min, the CL renal at 48 h [23] was 57.5 mL/min and the MIC (Streptococcus pneumoniae) was 0.25 µg/mL (≈ 0.297 µM). For the same molecule, the MIC90 (Legionella sp.) was 0.031 µg/mL (≈ 0.0369 µM), the Activity (Homo sapiens [24]) was 16.7% and the Activity (Homo sapiens [25]) was 23%. For the same molecule, the Activity (Homo sapiens [26]) was “Non-toxic”, the Activity (Homo sapiens [27]) was “Non-toxic” and the AUC(0-inf) [28] was 3430 ng·h/mL. The AUC(0-inf) [29] was 7710 ng·h/mL and the AUC(0-inf) [30] was 14400 ng·h/mL.
